Laboratory results published in ChEMBL document CHEMBL2321765 (J Med Chem, 2013).

Assays:
CYP3A4 [1] = molecular target: T1, CYP3A4 (Homo sapiens, UniProt P08684); test: Inhibition of CYP3A4 in human liver microsomes using testosterone as substrate at 10 uM by LC-MS-MS analysis relative to control; assay type: ADME, Microsome; details: probe testosterone
CYP3A4 [2] = molecular target: T1, CYP3A4; test: Time dependent inhibition of CYP3A4 in human liver microsomes using testosterone as substrate at 10 uM preincubated for 30 mins by LC-MS-MS analysis relative to control; assay type: ADME, Microsome; details: probe testosterone, read-out: TDI
In short: (§1)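 CYP3A4 metabolism of testosterone was measured after 0 or 30 min preincubation of enzyme with test article at the indicated concentration. Activity lost via preincubation, relative to the zero-minute control with the same inhibitor, was the end point. 6β-OH testosterone was detected by LC-MS/MS with cortisone as internal standard.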

[3] = molecular target: Voltage-gated inwardly rectifying potassium channel KCNH2 (Homo sapiens, UniProt Q12809); test: Inhibition of human ERG
[4] = Oral bioavailability in dog; assay type: ADME, organism-based, Canis lupus familiaris; details: in vivo
[5] = Half life in dog; assay type: ADME, organism-based, Canis lupus familiaris; details: in vivo
[6] = Plasma clearance in dog; assay type: ADME, organism-based, Canis lupus familiaris
[7] = Volume of distribution at steady state in dog; assay type: ADME, organism-based, Canis lupus familiaris; details: in vivo, read-out: Vdss
[8] = Oral bioavailability in rat; assay type: ADME, organism-based; details: in vivo
[9] = Half life in rat; assay type: ADME, organism-based; details: in vivo
[10] = Volume of distribution at steady state in rat; assay type: ADME, organism-based; details: in vivo, read-out: Vdss
[11] = Plasma clearance in rat; assay type: ADME, organism-based
Cytochrome P450 3A4 = Cytochrome P450 3A4 (Homo sapiens, UniProt P08684); test: Time dependent inhibition of CYP3A4 in human liver microsomes using testosterone as substrate by LC-MS-MS analysis relative to control; assay type: ADME, Microsome; in short: as §1
Sequence of Cytochrome P450 3A4 (P08684 whole entry): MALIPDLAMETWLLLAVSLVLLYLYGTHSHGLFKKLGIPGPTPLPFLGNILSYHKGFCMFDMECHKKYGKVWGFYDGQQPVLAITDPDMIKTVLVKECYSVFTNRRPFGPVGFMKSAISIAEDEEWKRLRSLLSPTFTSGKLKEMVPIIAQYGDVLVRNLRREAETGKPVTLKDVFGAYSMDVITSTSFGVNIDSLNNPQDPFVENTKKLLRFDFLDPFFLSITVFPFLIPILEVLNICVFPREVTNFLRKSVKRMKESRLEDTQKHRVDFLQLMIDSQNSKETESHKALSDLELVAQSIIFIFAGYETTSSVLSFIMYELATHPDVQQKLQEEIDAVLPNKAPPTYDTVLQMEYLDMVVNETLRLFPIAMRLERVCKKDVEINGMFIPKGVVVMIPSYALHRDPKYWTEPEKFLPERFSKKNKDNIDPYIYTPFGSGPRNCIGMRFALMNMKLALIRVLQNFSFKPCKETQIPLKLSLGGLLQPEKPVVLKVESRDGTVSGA

T1 sequence (P08684 whole entry): as above
Sequence of Voltage-gated inwardly rectifying potassium channel KCNH2 (Q12809 whole entry): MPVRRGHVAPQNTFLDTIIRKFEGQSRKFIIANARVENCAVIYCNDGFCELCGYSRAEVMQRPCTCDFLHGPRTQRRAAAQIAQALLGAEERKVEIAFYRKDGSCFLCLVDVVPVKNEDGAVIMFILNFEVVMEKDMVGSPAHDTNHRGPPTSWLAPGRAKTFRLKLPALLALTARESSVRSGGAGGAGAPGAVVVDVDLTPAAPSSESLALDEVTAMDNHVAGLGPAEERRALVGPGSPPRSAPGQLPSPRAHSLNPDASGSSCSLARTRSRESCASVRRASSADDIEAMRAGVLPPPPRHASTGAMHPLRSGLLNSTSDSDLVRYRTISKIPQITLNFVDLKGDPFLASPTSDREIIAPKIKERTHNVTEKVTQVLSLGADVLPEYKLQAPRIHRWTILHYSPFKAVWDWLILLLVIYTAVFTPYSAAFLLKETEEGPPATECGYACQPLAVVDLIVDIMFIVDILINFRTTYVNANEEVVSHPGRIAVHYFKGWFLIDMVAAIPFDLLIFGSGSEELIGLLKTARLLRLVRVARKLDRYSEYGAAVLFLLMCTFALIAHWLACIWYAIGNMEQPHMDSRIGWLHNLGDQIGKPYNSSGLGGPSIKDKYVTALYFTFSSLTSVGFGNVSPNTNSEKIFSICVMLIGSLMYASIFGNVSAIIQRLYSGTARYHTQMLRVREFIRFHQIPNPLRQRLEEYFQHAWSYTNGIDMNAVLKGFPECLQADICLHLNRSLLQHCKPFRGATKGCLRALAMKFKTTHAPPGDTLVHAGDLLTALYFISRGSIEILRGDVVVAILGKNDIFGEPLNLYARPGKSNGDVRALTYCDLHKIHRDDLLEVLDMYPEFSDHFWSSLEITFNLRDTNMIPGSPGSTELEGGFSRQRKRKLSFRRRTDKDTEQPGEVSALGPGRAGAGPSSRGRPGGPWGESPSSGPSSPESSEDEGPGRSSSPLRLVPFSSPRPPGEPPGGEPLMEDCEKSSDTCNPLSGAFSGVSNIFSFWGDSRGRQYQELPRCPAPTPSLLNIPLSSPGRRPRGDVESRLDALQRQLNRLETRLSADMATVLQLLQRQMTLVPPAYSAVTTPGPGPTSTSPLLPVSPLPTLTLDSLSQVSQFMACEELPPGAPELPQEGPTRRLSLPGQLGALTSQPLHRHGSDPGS

SMILES | inhibition at 10 µM (CYP3A4 [1]) | inhibition at 30 min, 10 µM (CYP3A4 [2]) | also measured
Cc1nccc(CNS(=O)(=O)Cc2ccc3ccc4ncc(-c5cnn(C)c5)cc4c(=O)c3c2)n1 | 22% | 5% | 
Cn1cc(-c2cnc3ccc4ccc(CS(N)(=O)=O)cc4c(=O)c3c2)cn1 | 0% | 26% | 
CCCNS(=O)(=O)Cc1ccc2ccc3ncc(-c4cnn(C)c4)cc3c(=O)c2c1 | 21% | 15% | 
Cn1cc(-c2cnc3ccc4ccc(CS(=O)(=O)N[C@@H]5CCCC[C@H]5N)cc4c(=O)c3c2)cn1 | 30% | 30% | 
Cn1cc(-c2cnc3ccc4ccc(CS(=O)(=O)NCc5cccnc5)cc4c(=O)c3c2)cn1 | 30% | 0% | 
CN(C)S(=O)(=O)Nc1ccc2ccc3ncc(-c4cnn(C)c4)cc3c(=O)c2c1 |  | 30% | inhibition (INH) [3]: Not Active; bioavailability [4]: 16%; half-life [5]: 48 min; clearance [6]: 57 mL/min/kg; Vd [7]: 3.5 L/kg; bioavailability [8]: 24%; half-life [9]: 42 min; Vd [10]: 2.5 L/kg; clearance [11]: 40 mL/min/kg
CN(C)S(=O)(=O)Cc1ccc2ccc3ncc(-c4cnn(C)c4)cc3c(=O)c2c1 | 0% | 6% | 
Cn1cc(-c2cnc3ccc4ccc(CS(=O)(=O)NCc5ccncc5)cc4c(=O)c3c2)cn1 | 97% |  | 
Cn1cc(-c2cnc3ccc4ccc(CS(=O)(=O)NCc5ccc(F)cc5F)cc4c(=O)c3c2)cn1 | 42% | 17% | 
Cn1cc(-c2cnc3ccc4ccc(CS(=O)(=O)NCc5ccccc5Cl)cc4c(=O)c3c2)cn1 | 17% | 0% | 
Cn1cc(-c2cnc3ccc4ccc(CC(N)=O)cc4c(=O)c3c2)cn1 |  |  | TDI (Cytochrome P450 3A4): < 10%
